From PMC5771882 (Biochemistry, 2017)

What was measured:
BRAF = BRAF (Homo sapiens, UniProt P15056); assay: LC–MS quantitative chemical proteomic assay; assay type: binding; details: ATP 1 mM
HSP70-1A/B = HSP70-1A/B (Homo sapiens, UniProt P0DMV8); assay: LC–MS quantitative chemical proteomic assay; assay type: binding; details: ATP 1 mM
recombinant DGKα [1] = target: T1, recombinant DGKα (Rattus norvegicus, UniProt P51556); assay: LC–MS quantitative chemical proteomic assay; assay type: binding
recombinant DGKα [2] = target: T1, recombinant DGKα; assay: DAG phosphorylation substrate assay; assay type: biochemical; details: DGKα-overexpressed HEK293T soluble proteomes
Procedure, shortened: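 IC50 derived from a dose–response curve of DAG phosphorylation by recombinant DGKα across a range of test compound concentrations. Data are means ± standard error of the mean of two biological replicates, and a 95% confidence interval is given for the IC50.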

T1 sequence (P51556 whole entry): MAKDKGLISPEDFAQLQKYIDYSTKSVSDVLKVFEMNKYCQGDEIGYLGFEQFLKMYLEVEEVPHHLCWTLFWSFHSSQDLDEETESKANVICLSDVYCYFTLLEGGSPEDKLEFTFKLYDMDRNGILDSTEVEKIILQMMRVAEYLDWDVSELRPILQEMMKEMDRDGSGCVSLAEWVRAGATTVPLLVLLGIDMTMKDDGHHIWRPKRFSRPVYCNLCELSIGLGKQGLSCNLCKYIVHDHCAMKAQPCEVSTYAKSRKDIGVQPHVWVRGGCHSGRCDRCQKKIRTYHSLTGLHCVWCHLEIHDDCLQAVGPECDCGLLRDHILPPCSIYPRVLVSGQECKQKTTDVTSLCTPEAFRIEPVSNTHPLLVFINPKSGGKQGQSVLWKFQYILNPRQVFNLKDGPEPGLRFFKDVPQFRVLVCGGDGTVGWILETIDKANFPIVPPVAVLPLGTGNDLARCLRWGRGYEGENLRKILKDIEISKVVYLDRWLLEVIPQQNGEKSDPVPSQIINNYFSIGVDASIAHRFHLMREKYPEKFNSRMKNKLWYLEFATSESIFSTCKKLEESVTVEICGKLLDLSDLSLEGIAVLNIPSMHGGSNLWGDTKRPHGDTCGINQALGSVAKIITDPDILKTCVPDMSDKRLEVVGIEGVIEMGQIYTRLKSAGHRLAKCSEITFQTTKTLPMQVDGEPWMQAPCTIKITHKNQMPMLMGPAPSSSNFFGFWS
Sequence of BRAF (P15056 whole entry): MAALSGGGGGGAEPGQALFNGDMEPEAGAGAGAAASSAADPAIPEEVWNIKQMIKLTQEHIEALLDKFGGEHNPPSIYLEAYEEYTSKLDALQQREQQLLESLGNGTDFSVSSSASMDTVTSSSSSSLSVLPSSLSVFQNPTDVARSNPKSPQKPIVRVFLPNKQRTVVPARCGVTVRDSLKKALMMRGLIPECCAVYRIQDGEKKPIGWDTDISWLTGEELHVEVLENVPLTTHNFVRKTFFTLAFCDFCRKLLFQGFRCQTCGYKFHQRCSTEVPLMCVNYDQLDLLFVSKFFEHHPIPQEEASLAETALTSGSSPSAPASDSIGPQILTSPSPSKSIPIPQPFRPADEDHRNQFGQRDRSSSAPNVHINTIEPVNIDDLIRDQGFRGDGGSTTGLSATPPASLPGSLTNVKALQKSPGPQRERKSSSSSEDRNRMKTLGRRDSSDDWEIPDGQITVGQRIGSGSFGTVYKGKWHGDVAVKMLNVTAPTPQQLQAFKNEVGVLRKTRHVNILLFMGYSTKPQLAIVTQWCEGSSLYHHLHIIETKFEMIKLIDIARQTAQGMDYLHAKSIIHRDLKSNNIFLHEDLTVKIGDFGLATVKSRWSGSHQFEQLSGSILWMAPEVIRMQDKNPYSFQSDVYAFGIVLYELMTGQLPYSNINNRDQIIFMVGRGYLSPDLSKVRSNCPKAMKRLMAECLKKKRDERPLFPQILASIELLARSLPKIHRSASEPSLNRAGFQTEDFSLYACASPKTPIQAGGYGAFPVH
Sequence of HSP70-1A/B (P0DMV8 whole entry): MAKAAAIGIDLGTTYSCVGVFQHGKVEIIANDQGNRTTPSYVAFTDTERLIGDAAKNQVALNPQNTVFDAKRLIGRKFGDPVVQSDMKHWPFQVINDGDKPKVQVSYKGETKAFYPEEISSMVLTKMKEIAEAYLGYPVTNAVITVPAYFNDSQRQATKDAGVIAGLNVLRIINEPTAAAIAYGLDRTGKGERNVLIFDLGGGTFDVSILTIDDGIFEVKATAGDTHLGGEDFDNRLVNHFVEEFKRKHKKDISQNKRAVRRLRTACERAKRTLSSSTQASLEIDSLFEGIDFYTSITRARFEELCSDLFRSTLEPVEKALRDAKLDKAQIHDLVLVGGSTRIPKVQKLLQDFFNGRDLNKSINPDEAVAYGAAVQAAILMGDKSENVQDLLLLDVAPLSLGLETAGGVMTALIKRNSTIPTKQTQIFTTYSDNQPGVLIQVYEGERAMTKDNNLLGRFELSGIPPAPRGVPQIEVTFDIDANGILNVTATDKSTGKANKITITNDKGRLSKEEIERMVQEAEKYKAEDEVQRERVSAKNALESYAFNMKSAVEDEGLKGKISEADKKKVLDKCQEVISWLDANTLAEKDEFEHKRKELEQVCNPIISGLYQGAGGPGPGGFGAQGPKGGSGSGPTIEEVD

Compound | SILAC ratio (SR), BRAF (BRAF) | SILAC ratio (SR), HSP70-1A K56/HSP70-1B K56 (HSP70-1A/B) | blockade of probe labeling at primary ATP-binding sites (DAGKc/DAGKa) (recombinant DGKα [1]; RLM001 10 mM, ATP 1 mM) | SILAC ratio (SR), C1-binding site (recombinant DGKα [1]; free ATP (1 mM)) | blockade of recombinant DGKα catalytic activity (recombinant DGKα [2])
Nc1ncnc2c1ncn2[C@@H]1O[C@H](COP(=O)(O)OP(=O)(O)OP(=O)(O)O)[C@@H](O)[C@H]1O [ATP] | > 5 | > 5 | near-complete blockade of probe labeling | ~ 2 | –
Cc1nc2sccn2c(=O)c1CCN1CCC(=C(c2ccccc2)c2ccc(F)cc2)CC1 [R59022] | – | – | – | – | blockade of catalytic activity
Cc1nc2sccn2c(=O)c1CCN1CCC(=C(c2ccc(F)cc2)c2ccc(F)cc2)CC1 [ritanserin] | – | – | – | – | blockade of catalytic activity
